# Data as given in ChEMBL document CHEMBL4433205, “Dual Pharmacophores Explored via Structure-Activity Relationship (SAR) Matrix: Insights into Potent, Bifunctional Opioid Ligand Design” (J Med Chem, 2019).
# Calls of active or inactive are those of the source.
# Key:
# Mus musculus = assay: Antinociceptive activity in C57BL/6 mouse assessed as increase in latency to tail withdrawal up to 10 mg/kg, ip administered at 30 mins interval measured during compound dosing by warm water tail withdrawal assay relative to control; format: functional
# How it was run: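 Male C57BL/6 mice, 20–30 g, 8–16 weeks. Saline ip, baseline latency 30 min later; then cumulative ip doses 1, 3.2, 10 mg/kg in 5% DMSO/saline at 30 min intervals, latency read 30 min after each. Tail tip (2–3 cm) in 50°C water, 20 s cutoff; expressed as % MPE (MPE = 20 s).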
# [1] = biological target: T1, Kappa-type opioid receptor (Homo sapiens, UniProt P41145); assay: Agonist activity at human kappa opioid receptor expressed in CHO cell membranes assessed as stimulation of [35S]GTPgammaS binding to G protein incubated for 1 hr relative to U69,593; format: functional
# T1 sequence (P41145 whole entry): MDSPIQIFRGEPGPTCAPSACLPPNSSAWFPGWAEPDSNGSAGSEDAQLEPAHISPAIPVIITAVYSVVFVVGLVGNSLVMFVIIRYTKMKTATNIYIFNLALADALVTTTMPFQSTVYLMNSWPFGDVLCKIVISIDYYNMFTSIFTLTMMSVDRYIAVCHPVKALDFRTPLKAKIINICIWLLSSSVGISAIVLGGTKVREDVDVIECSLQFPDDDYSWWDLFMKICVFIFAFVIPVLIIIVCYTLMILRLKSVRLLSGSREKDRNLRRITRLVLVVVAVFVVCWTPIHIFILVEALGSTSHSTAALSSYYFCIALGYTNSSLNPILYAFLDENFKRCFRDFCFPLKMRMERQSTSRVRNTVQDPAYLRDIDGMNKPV
# [2] = biological target: T1, Kappa-type opioid receptor; assay: Agonist activity at human kappa opioid receptor expressed in CHO cell membranes assessed as stimulation of [35S]GTPgammaS binding measured after 1 hr; format: functional
# Mu-type opioid receptor [3] = biological target: T2, Mu-type opioid receptor (Rattus norvegicus, UniProt P33535); assay: Displacement of [3H]diprenorphine from rat mu opioid receptor expressed in rat C6 cell membranes measured after 1 hr by liquid scintillation counting method
# T2 sequence (P33535 whole entry): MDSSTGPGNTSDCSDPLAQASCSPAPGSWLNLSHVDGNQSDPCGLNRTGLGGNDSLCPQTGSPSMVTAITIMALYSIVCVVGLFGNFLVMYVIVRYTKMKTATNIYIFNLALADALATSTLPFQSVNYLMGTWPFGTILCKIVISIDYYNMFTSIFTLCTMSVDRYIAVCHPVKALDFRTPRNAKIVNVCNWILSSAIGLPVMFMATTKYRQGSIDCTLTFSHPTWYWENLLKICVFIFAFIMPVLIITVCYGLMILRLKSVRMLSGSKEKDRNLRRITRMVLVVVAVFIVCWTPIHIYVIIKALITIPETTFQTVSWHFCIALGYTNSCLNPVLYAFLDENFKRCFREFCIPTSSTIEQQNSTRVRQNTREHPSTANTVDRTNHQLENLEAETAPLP
# How it was run: (§1)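 Competition with 0.2 nM [3H]-diprenorphine on membranes (20 μg protein/tube) from stably transfected cells in 50 mM Tris-HCl pH 7.4, 1 h at room temperature with shaking; GF/C filtration, three washes, scintillation counting. Nonspecific binding defined with 10 μM naloxone.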
# Mu-type opioid receptor [4] = biological target: T2, Mu-type opioid receptor; assay: Agonist activity at rat mu opioid receptor expressed in rat C6 cell membranes assessed as stimulation of [35S]GTPgammaS binding measured after 1 hr; format: functional
# How it was run: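 Membranes (10–20 μg protein/tube) from stably transfected cells incubated 1 h at 25°C in 50 mM Tris-HCl, 100 mM NaCl, 5 mM MgCl2, pH 7.4, with 0.1 nM [35S]-GTPγS, 30 μM GDP and varying test concentrations; filtration, scintillation counting.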
# [5] = biological target: Mu-type opioid receptor (Rattus norvegicus) (UniProt P33535); assay: Agonist activity at rat mu opioid receptor expressed in rat C6 glioma cell membranes assessed as stimulation of [35S]GTPgammaS binding measured after 1 hr relative to DAMGO; format: functional
# Chain of Mu-type opioid receptor (Rattus norvegicus) (P33535 whole entry): as above
# [6] = biological target: T3, Delta-type opioid receptor (Rattus norvegicus, UniProt P33533); assay: Agonist activity at rat delta opioid receptor expressed in rat C6 cell membranes assessed as stimulation of [35S]GTPgammaS binding measured after 1 hr; format: functional
# T3 sequence (P33533 whole entry): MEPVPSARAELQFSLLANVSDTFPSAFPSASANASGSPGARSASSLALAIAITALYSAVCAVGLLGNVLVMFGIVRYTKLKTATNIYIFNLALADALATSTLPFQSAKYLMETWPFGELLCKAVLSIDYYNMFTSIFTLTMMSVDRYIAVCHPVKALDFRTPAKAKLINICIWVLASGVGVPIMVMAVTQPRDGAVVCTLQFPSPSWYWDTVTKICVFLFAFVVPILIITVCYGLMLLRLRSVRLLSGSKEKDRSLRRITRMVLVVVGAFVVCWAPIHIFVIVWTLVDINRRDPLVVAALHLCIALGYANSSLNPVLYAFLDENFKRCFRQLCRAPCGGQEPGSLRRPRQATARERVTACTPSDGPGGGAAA
# Rattus norvegicus = species: Rattus norvegicus; assay: Selectivity ratio of Ki for rat delta opioid receptor expressed in rat C6 cell membranes to Ki for rat mu opioid receptor expressed in rat C6 cell membranes; format: cell-based
# How it was run: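 Competition binding against 0.2 nM [3H]-diprenorphine, using C6 membranes expressing rat MOR or rat DOR (20 μg protein/tube). Run in 50 mM Tris-HCl pH 7.4, 1 h at room temperature with shaking, then filtration and scintillation counting. Nonspecific binding with 10 μM naloxone.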
# [7] = Lipophilicity, log P of the compound; format: physicochemical; settings: octanol/water
# [8] = biological target: T1, Kappa-type opioid receptor; assay: Displacement of [3H]diprenorphine from human kappa opioid receptor expressed in CHO cell membranes measured after 1 hr by liquid scintillation counting method; how it was run: as §1
# [9] = biological target: T3, Delta-type opioid receptor; assay: Displacement of [3H]diprenorphine from rat delta opioid receptor expressed in rat C6 cell membranes measured after 1 hr by liquid scintillation counting method
# [10] = biological target: Delta-type opioid receptor (Rattus norvegicus) (UniProt P33533); assay: Agonist activity at rat delta opioid receptor expressed in rat C6 cell membranes assessed as stimulation of [35S]GTPgammaS binding incubated for 1 hr relative to DPDPE; format: functional
# Chain of Delta-type opioid receptor (Rattus norvegicus) (P33533 whole entry): as above
Structure (SMILES),MPE (Mus musculus),Efficacy [1],EC50 ([2]; cho),Ki (Mu-type opioid receptor [3]),EC50 (Mu-type opioid receptor [4]),Efficacy [5],EC50 ([6]; c6),Ratio Ki (Rattus norvegicus),logP [7],Ki [8],Ki [9],Efficacy [10],EC50 ([2]; read-out: EC50),EC50 ([6]; read-out: EC50)
Cc1cc(O)cc(C)c1C[C@H](N)C(=O)N[C@@H]1CCN(C(=O)c2ccccc2)c2ccc(Cc3cc4ccccc4o3)cc21.O=C(O)C(F)(F)F,inactive,inactive,Not Active,0.35 nM,12 nM,58 to 64%,Not Active,2,5.2,100 nM,0.64 nM,inactive,,
Cc1cc(O)cc(C)c1C[C@H](N)C(=O)N[C@@H]1CCNc2ccc(Cc3ccc4c(c3)OCCO4)cc21.O=C(O)C(F)(F)F,inactive,inactive,Not Active,,7.3 nM,88%,Not Active,16,3.5,,,inactive,,
CC(=O)N1CC[C@@H](NC(=O)[C@@H](N)Cc2c(C)cc(O)cc2C)c2cc(Cc3cc4ccccc4o3)ccc21,inactive,33%,,0.12 nM,1.9 nM,86%,,6,3.9,58 nM,0.73 nM,30%,> 500 nM,1.6 nM
Cc1cc(O)cc(C)c1C[C@H](N)C(=O)N[C@@H]1CCNc2ccc(Cc3cnc4ccccc4c3)cc21.O=C(O)C(F)(F)F,inactive,inactive,Not Active,0.1 nM,2.2 nM,84%,Not Active,15,3.7,16 nM,1.5 nM,inactive,,
Cc1cc(O)cc(C)c1C[C@H](N)C(=O)N[C@@H]1CCNc2ccc(Cc3ccc4ccccc4c3)cc21,,,,,,,,,4.9,,,,,
Cc1cc(O)cc(C)c1C[C@H](N)C(=O)N[C@@H]1CCN(S(C)(=O)=O)c2ccc(Cc3ccc4c(c3)OCCO4)cc21.O=C(O)C(F)(F)F,70%,39%,,0.07 nM,9 nM,47%,Not Active,21,3,46 nM,1.5 nM,inactive,> 500 nM,
CC(=O)N1CC[C@@H](NC(=O)[C@@H](N)Cc2c(C)cc(O)cc2C)c2cc(Cc3cnc4ccccc4c3)ccc21.O=C(O)C(F)(F)F,60%,inactive,Not Active,0.15 nM,1.1 nM,76%,,1,3.2,53 nM,0.2 nM,35%,,5.8 nM
Cc1cc(O)cc(C)c1C[C@H](N)C(=O)N[C@@H]1CCN(S(C)(=O)=O)c2ccc(Cc3cnc4ccccc4c3)cc21.O=C(O)C(F)(F)F,50%,inactive,Not Active,0.23 nM,0.26 nM,96%,Not Active,3,3.1,7 nM,0.64 nM,inactive,,
Cc1cc(O)cc(C)c1C[C@H](N)C(=O)N[C@@H]1CCN(C(=O)C2CC2)c2ccc(Cc3ccc4c(c3)OCCO4)cc21.O=C(O)C(F)(F)F,inactive,inactive,Not Active,0.28 nM,6 nM,36%,Not Active,0.7,3.7,412 nM,0.19 nM,inactive,,
CC(=O)N1CC[C@@H](NC(=O)[C@@H](N)Cc2c(C)cc(O)cc2C)c2cc(Cc3ccccc3)ccc21,,,,,,,,,3.4,,,,,
Cc1cc(O)cc(C)c1C[C@H](N)C(=O)N[C@@H]1CCN(C(=O)C2CC2)c2ccc(Cc3cnc4ccccc4c3)cc21.O=C(O)C(F)(F)F,inactive,inactive,Not Active,0.05 nM,0.34 nM,47%,,2,3.8,84 nM,0.08 nM,84%,,0.71 nM
Cc1cc(O)cc(C)c1C[C@H](N)C(=O)N[C@@H]1CCN(C(=O)c2ccccc2)c2ccc(Cc3ccccc3)cc21,,,,,,,,,4.6,,,,,
Cc1cc(O)cc(C)c1C[C@H](N)C(=O)N[C@@H]1CCN(C(=O)c2ccccc2)c2ccc(CN3CCc4ccccc4C3)cc21.O=C(O)C(F)(F)F,inactive,inactive,Not Active,0.37 nM,4.2 nM,93%,Not Active,11,4.5,160 nM,4 nM,inactive,,
Cc1cc(O)cc(C)c1C[C@H](N)C(=O)N[C@@H]1CCN(C(=O)C2CC2)c2ccc(Cc3ccc4ccccc4c3)cc21,inactive,38%,,0.05 nM,0.42 nM,85%,,7,5.1,117 nM,0.37 nM,32%,> 500 nM,1.9 nM
Cc1cc(O)cc(C)c1C[C@H](N)C(=O)N[C@@H]1CCN(C(=O)c2ccccc2)c2ccc(Cc3cnc4ccccc4c3)cc21.O=C(O)C(F)(F)F,100%,inactive,Not Active,0.04 nM,1 nM,43%,Not Active,,,100 nM,0.74 nM,,,
Cc1cc(O)cc(C)c1C[C@H](N)C(=O)N[C@@H]1CCN(C(=O)C2CC2)c2ccc(Cc3ccccc3)cc21,,,,,,,,,3.9,,,,,
Cc1cc(O)cc(C)c1C[C@H](N)C(=O)N[C@@H]1CCN(C(=O)C2CC2)c2ccc(Cc3cc4ccccc4o3)cc21.O=C(O)C(F)(F)F,inactive,inactive,Not Active,0.05 nM,0.9 nM,89%,,,4.5,98 nM,0.26 nM,52%,,3.7 nM
Cc1cc(O)cc(C)c1C[C@H](N)C(=O)N[C@@H]1CCNc2ccc(CN3CCc4ccccc4C3)cc21.O=C(O)C(F)(F)F,inactive,25%,,0.03 nM,0.4 nM,105%,Not Active,,3.7,2.2 nM,3.1 nM,inactive,90 nM,
Cc1cc(O)cc(C)c1C[C@H](N)C(=O)N[C@@H]1CCNc2ccc(Cc3cc4ccccc4o3)cc21.O=C(O)C(F)(F)F,50%,inactive,Not Active,,1.1 nM,98%,Not Active,44,4.3,40 nM,5 nM,inactive,,
CC(=O)N1CC[C@@H](NC(=O)[C@@H](N)Cc2c(C)cc(O)cc2C)c2cc(Cc3ccc4ccccc4c3)ccc21,,,,,,,,,4.5,,,,,
